The list is not random: actives were taken first. Their share in the collection is about 3.3%.
ABHD4 inh – ABHD4 (mouse) inhibition, primary FP screen; Q8VD66; purified mABHD4, FP-Rh probe fluorescence polarization; inhibition, % at 8.92 µM; 0.54% of 370,000 active;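 active means inhibition exceeding the mean over every tested compound plus 3 SD, cut at about 30% in these data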;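 further: 0% = plate median of compound wells and 100% = S159A mutant with DMSO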
Target sequence (Q8VD66 whole entry, looked up): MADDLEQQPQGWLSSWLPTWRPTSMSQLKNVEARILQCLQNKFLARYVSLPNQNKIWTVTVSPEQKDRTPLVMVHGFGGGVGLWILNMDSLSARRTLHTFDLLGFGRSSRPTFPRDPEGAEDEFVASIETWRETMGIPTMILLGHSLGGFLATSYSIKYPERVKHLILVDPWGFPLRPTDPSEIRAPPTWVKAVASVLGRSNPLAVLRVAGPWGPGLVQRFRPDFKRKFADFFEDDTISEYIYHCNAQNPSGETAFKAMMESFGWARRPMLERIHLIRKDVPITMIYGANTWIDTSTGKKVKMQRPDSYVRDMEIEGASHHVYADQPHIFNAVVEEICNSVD
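Material: mouse ABHD4 enzyme, wild type; Benchmarks: S159A mutant high control, sample median low control; Buffer or medium: HEPES pH 7.0, NaCl, Pluronic buffer; Signal: fluorescence polarization; Read-out: percent inhibition of probe binding, normalized to plate controls; Timing: pre-incubation 45 min, probe exposure 60 min, at 25 °C; Dosing: 8.92 µM, single dose.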
rCAG binder-1 – binds r(CAG) RNA repeats; r(CAG) RNA repeat, TO-PRO-1 dye displacement fluorescence; inhibition, % at 3 µM; 1.3% of 370,000 active; AID 651821;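 active means inhibition above the plate cutoff, the mean of all test compounds on that plate plus 3 SD, cut at about 35% in these data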;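 further: 0% = DMSO alone and 100% = 100 µM mitoxantrone as full dye displacement; higher means more dye released from RNA so lower well fluorescence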
SIAE primary – inhibitors of human sialic acid acetylesterase SIAE. Q9HAT2. SIAE FP-Rh probe binding, fluorescence polarization. inhibition, % at 9.66 µM. 0.69% of 370,000 active. AID 1053197;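 active means inhibition above a cutoff: mean of compounds within the control limits plus 3 SD of those, cut at about 17% in these data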;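 further: 0% = plate median of compound wells and 100% = probe without SIAE protein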
PRMT1 FP inh – inhibitors of human PRMT1 | inhibition, % at 2.79 µM | Q99873 | 1.3% of 370,000 active | AID 652257 | recombinant PRMT1, activity-based probe fluorescence polarization;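 active means inhibition above about 21% made by adding two undisclosed values, limit read from the data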
Target sequence (Q99873 whole entry, looked up): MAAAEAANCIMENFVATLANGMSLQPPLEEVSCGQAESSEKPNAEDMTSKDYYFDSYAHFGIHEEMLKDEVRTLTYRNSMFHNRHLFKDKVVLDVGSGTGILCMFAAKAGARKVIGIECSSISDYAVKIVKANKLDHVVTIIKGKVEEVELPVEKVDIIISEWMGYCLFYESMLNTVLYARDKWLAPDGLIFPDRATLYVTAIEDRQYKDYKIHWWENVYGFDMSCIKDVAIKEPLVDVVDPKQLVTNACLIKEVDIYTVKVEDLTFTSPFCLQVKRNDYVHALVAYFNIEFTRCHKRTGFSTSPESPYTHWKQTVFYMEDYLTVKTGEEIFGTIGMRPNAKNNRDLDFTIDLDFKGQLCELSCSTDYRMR
TCR-CD3 inh – human TCR-CD3 binding inhibition | TAMRA-labeled TCR probe fluorescence, biochemical | AID 651800 | 0.37% of 360,000 active | inhibition, % at 9.4 µM; in the data active means inhibition above about 19%;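 further: recombinant mutant TCR 2C K166C tagged with TAMRA read by polarization; 0% = receptor in buffer alone and 100% = receptor with positive control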
rCAG bind conf – r(CAG) RNA repeat binding, confirmation | shares compounds with rCAG binder-1 | TO-PRO-1 dye displacement fluorescence | inhibition, % at 3 µM | 70% of 4,300 active | AID 652065;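 active means inhibition above a per-plate cutoff, the mean inhibition of sample wells plus 3 SD, cut at about 35% in these data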;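 further: loss of TO-PRO-1 fluorescence as compound displaces dye from 1x1 AA loop RNA; 0% = DMSO only wells and 100% = 100 µM mitoxantrone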
dCAG dye counter – DNA CAG dye complex inhibition counter-screen; AID 652068; shares compounds with rCAG binder-1; inhibition, % at 3 µM; 94% of 4,300 active; d(CAG) DNA oligo TO-PRO-1 dye displacement, fluorescence;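 active means inhibition above its plate's cutoff, the mean test-well inhibition plus 3 SD, cut at about 4.8% in these data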;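 further: 0% = DNA dye mix with DMSO and 100% = 100 µM mitoxantrone; hits displace the dye from DNA and so lower well fluorescence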
DNA CAG DR – DNA CAG dye complex inhibition, dose response counter-screen. IC50, µM. AID 686960. 20% of 250 active. shares compounds with rCAG binder-1. DNA CAG/GTC duplex TO-PRO-1 dye displacement fluorescence; in the data active means IC50 below about 10 µM
dCAG DNA bind – counter-screen for rCAG binders: DNA CAG TO-PRO-1 complex inhibitors, late stage | shares compounds with rCAG binder-1 | d(CAG) DNA duplex TO-PRO-1 dye displacement, fluorescence | IC50, µM | 80% of 30 active | AID 720649
rCAG binder-2 – r(CAG) repeat RNA binding, TO-PRO-1 displacement | shares compounds with rCAG binder-1 | r(CAG) RNA TO-PRO-1 dye displacement, fluorescence | IC50, µM | 100% of 30 active | AID 720651
PRMT1 confirm – confirmation of human PRMT1 inhibitors | shares compounds with PRMT1 FP inh | recombinant His-PRMT1, activity-based probe fluorescence polarization | inhibition, % at 2.79 µM | 42% of 3,300 active | AID 687036;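 active means mean inhibition across replicates above the hit cutoff derived for the earlier primary screen, cut at about 22% in these data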
mABHD4 conf – ABHD4 (mouse) inhibition, FP confirmation | shares compounds with ABHD4 inh | purified mABHD4, FP-Rh probe fluorescence polarization | inhibition, % at 8.92 µM | 55% of 1,800 active | AID 720658;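 active means mean inhibition across replicates above the hit cutoff set in the primary screen, cut at about 30% in these data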;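 further: 0% = wild-type ABHD4 with DMSO and 100% = catalytically dead S159A mutant with DMSO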
Active calls of the source: *; i = inactive; x = not tested or not shown. Unless noted, how the calls were made is not given here.

SMILES	ABHD4 inh	rCAG binder-1	SIAE primary	PRMT1 FP inh	TCR-CD3 inh	rCAG bind conf	dCAG dye counter	others
CCc1ccc(N2C(=O)NC(=O)/C(=C\C=C\c3ccco3)C2=O)cc1	-14.4	45.2*	-14.9	27.5*	-15.4	18.5	9.3*	PRMT1 confirm=5.5
Nc1ccc2ccc3cccc[n+]3c2c1	5.9	i	1.2	175.4*	3.6	x	x	PRMT1 confirm=150.2*
CCOc1ccc(C(C)=O)cc1Cc1c(O)[nH]c(=S)[nH]c1=O	1.2	3.6	-1.7	8.9	-0.2	x	x
CCNC(=S)NCCC1=c2ccccc2=N/C1=C\c1c(O)n(C)c(=O)n(C)c1=O	4.8	4.2	5.1	9.7	-4.6	x	x
N=C1c2ccccc2CN1c1ccc(F)c([N+](=O)[O-])c1	9.1	1.6	-1.0	-1.4	2.6	x	x
C=CCNC(=O)c1c(N)n(Cc2ccco2)c2nc3ccccc3nc12	6.1	29.5	-4.9	25.4*	10.2	x	x	PRMT1 confirm=9.3
Cn1cccc1/C=C1\C(=O)NC(=O)N(Cc2ccccc2)C1=O	23.2	40.3*	10.6	15.0	-2.8	6.8	2.0
Nc1ncn[nH]1	0.6	0.4	-3.3	-3.4	5.9	x	x
Cc1ccc(CN2C3CCCC2CC(NC(=S)NCc2ccccc2)C3)cc1 (configuration not stated)	-5.6	1.4	10.2	-1.4	5.6	x	x
CCCCN1C(=O)/C(=C/C=C/c2ccco2)C(=O)NC1=S	-112.7	76.3*	-75.3	39.3*	-91.3	65.9*	26.2*	DNA CAG DR=3.06*;dCAG DNA bind=3.13*;rCAG binder-2=1.4*;PRMT1 confirm=43.7*
COc1ccc(/C=N/N=C(/N)N[N+](=O)[O-])c(OC)c1	-4.3	3.0	-1.6	3.1	-4.8	x	x
CCOC(=O)c1ccccc1C(=O)OCC	6.6	1.7	-0.5	3.5	1.8	x	x
COC(=O)C1=C(C(=O)OC)C2OC1c1cc3ccccc3cc12	-3.7	0.1	-0.9	64.0*	-11.1	x	x	PRMT1 confirm=45.9*
O=S(=O)(c1cccc(C(F)(F)F)c1)N1Cc2ccccc2-n2nncc2C1	-1.6	0.7	1.6	-2.4	1.8	x	x
CCOc1ccc(/C=C2/C(=O)NC(=O)N(CCc3ccc(F)cc3)C2=O)cc1	-5.7	35.4*	-13.6	10.3	-2.0	3.2	2.3
COc1ccc(OC)c(CNCCc2ccc(OC)c(OC)c2)c1	7.4	-0.3	1.4	-1.4	3.9	x	x
S=P(NCCSCc1ccccc1)(N1CC1)N1CC1	3.0	6.7	-2.2	29.4*	5.8	x	x	PRMT1 confirm=-3.4
Cc1ccc(N2C(=O)NC(=O)/C(=C/c3ccoc3)C2=O)cc1	-9.9	23.8	-14.2	3.9	17.4	x	x
CN1C(=O)C(=Cc2ccc(N3CCCCCC3)o2)C(=O)N(C)C1=S	-20.3	3.1	-27.7	-2.8	-22.3	x	x
COCCNC(=O)c1c(N)n(Cc2ccco2)c2nc3ccccc3nc12	3.6	9.3	-5.4	11.6	1.3	x	x
O=CC(Br)P(=O)(N1CCOCC1)N1CCOCC1 (configuration not stated)	-1.7	-0.2	-0.1	26.5*	-0.8	x	x	PRMT1 confirm=30.6*
NS(=O)(=O)c1ccc(-c2ccc(C=C3C(=O)NC(=S)NC3=O)o2)cc1	14.8	24.6	2.3	46.9*	9.0	x	x	PRMT1 confirm=67.6*
COC(=O)C1=C(c2cccc(OCc3ccccc3)c2)C[C@@H]2CC[C@H]1N2C(=O)NCc1ccc(C(F)(F)F)cc1	-0.8	2.9	-4.9	-1.6	3.0	x	x
CC1=C(O)C(=O)C=C2C1=CC=C1C2(C)CCC2(C)C3CC(C)(C(=O)O)CCC3(C)CCC12C (configuration not stated)	49.4*	50.1*	12.8	34.7*	2.0	41.1*	9.5*	PRMT1 confirm=49.8*;mABHD4 conf=48.4*
Nc1ccc2nonc2c1[N+](=O)[O-]	19.5	-162.5	-0.1	92.3*	9.7	x	x	PRMT1 confirm=78.5*
SMILES	ABHD4 inh	rCAG binder-1	SIAE primary	PRMT1 FP inh	TCR-CD3 inh	rCAG bind conf	dCAG dye counter	others
O=C(O)c1ccccc1-c1ccc(C=C2C(=O)N(c3ccccc3)C(=S)N(c3ccccc3)C2=O)o1	8.3	57.0*	1.9	39.0*	-6.2	61.1*	25.8*	PRMT1 confirm=59.1*
N#C/C(=C\c1ccc(O)cc1)C(=O)O	-1.7	-0.3	4.4	3.1	-5.7	x	x
COC(=O)C1=C(c2cccc(OC)c2OC)C[C@@H]2CC[C@H]1N2C(=O)NCCS(C)=O (some centres not stated)	8.6	1.2	-1.6	2.0	-3.0	x	x
NS(=O)(=O)c1ccc(-c2ccc(C=C3C(=O)NC(=O)NC3=O)o2)cc1	0.4	3.4	2.3	19.5	-4.8	x	x
CCOC(=O)c1cc(C)sc1/N=C/C1C(=O)NC(=S)NC1=O	-9.6	-7.4	-12.0	85.8*	-18.3	x	x	PRMT1 confirm=9.3
N/C(=N\N=C/c1ccc(-c2ccc(O)c(C(=O)O)c2)o1)N[N+](=O)[O-]	35.2*	57.5*	-2.3	32.9*	17.4	66.8*	28.4*	mABHD4 conf=42.4*
CC(=O)O[C@H]1CCC2C3CC[C@H]4[C@@H](O)[C@H](O)CC[C@]4(C)C3CC[C@@]21C (some centres not stated)	-3.5	-0.3	3.5	-2.6	-1.2	x	x
O=[N+]([O-])O[C@H]1CO[C@H]2[C@@H]1OC[C@H]2O[N+](=O)[O-]	-3.1	0.3	-4.2	1.1	7.6	x	x
COc1cc(/C=C2/C(=O)NC(=O)N(c3ccc(C)cc3)C2=O)cc(OC)c1OC	-0.1	-1.5	-3.8	3.2	-7.9	x	x
COc1cc(/C=C2\C(=O)NC(=O)N(CCc3ccc(F)cc3)C2=O)ccc1O	3.5	43.4*	-9.0	24.4*	-8.7	5.0	1.2
